Measurements: ChEMBL document CHEMBL1773057, “Design, synthesis and in vitro antimicrobial evaluation of novel Imidazo[1,2-a]pyridine and imidazo[2,1-b][1,3]benzothiazole motifs” (2011)
In brackets after ≈: the same amount, converted by molar mass.

test system: Escherichia coli; test: Antimicrobial activity against Escherichia coli after 24 hrs by broth microdilution method; type: functional; conditions: not given
Summary of the method: (§1)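 Broth microdilution. Bacteria were grown on Mueller-Hinton agar and diluted in Mueller-Hinton broth. Compounds were made as 1000 µg/mL stocks in 50% DMSO/H₂O and added to wells as two-fold dilutions starting at 500 µg/mL, then inoculated. Sealed plates were incubated at 37 °C for 24 h in a humid chamber. MIC was the lowest concentration with no visible turbidity.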

Row | SMILES | MIC
1 | C=CC1=C(C(=O)O)N2C(=O)[C@@H](NC(=O)/C(=N\OCC(=O)O)c3csc(N)n3)[C@H]2SC1 [CEFIXIME] | 2.12 µg/mL (≈ 4.68 µM)
2 | Cc1ccc(-c2nnc(-c3ccc4nc(-c5c[nH]c6ccc(Br)cc56)c(Nc5ccc(F)cc5)n4c3)o2)cc1 | 6.72 µg/mL (≈ 11.6 µM)
3 | COc1ccc2[nH]cc(-c3nc4sc5cc(F)ccc5n4c3Nc3ccc(F)cc3)c2c1 | 19.7 µg/mL (≈ 44.1 µM)
4 | CC1(C)S[C@@H]2[C@H](NC(=O)[C@H](N)c3ccc(O)cc3)C(=O)N2[C@H]1C(=O)O [AMOXICILLIN] | 15.3 µg/mL (≈ 41.9 µM)
5 | Fc1ccc(Nc2c(-c3cnc4ccc(Br)cc4c3)nc3ccc(-c4ncc(-c5ccc(F)cc5)[nH]4)cn23)cc1 | 1.15 µg/mL (≈ 1.94 µM)
6 | Fc1ccc(Nc2c(-c3cnc4ccc(F)cc4c3)nc3sc4cc(F)ccc4n23)cc1 | 0.23 µg/mL (≈ 0.515 µM)

test system: Priestia megaterium; test: Antimicrobial activity against Bacillus megaterium after 24 hrs by broth microdilution method; type: functional; conditions: not given; summary of the method: as §1

Row | SMILES | MIC
7 | C=CC1=C(C(=O)O)N2C(=O)[C@@H](NC(=O)/C(=N\OCC(=O)O)c3csc(N)n3)[C@H]2SC1 [CEFIXIME] | 126 µg/mL (≈ 279 µM)
8 | Cc1ccc(-c2nnc(-c3ccc4nc(-c5c[nH]c6ccc(Br)cc56)c(Nc5ccc(F)cc5)n4c3)o2)cc1 | 6.44 µg/mL (≈ 11.1 µM)
9 | COc1ccc2[nH]cc(-c3nc4sc5cc(F)ccc5n4c3Nc3ccc(F)cc3)c2c1 | 23.4 µg/mL (≈ 52.5 µM)
10 | CC1(C)S[C@@H]2[C@H](NC(=O)[C@H](N)c3ccc(O)cc3)C(=O)N2[C@H]1C(=O)O [AMOXICILLIN] | 2.28 µg/mL (≈ 6.24 µM)
11 | Fc1ccc(Nc2c(-c3cnc4ccc(Br)cc4c3)nc3ccc(-c4ncc(-c5ccc(F)cc5)[nH]4)cn23)cc1 | 4.07 µg/mL (≈ 6.86 µM)
12 | Fc1ccc(Nc2c(-c3cnc4ccc(F)cc4c3)nc3sc4cc(F)ccc4n23)cc1 | 0.83 µg/mL (≈ 1.86 µM)

test system: Staphylococcus aureus; test: Antimicrobial activity against Staphylococcus aureus after 24 hrs by broth microdilution method; type: functional; conditions: not given; summary of the method: as §1

Row | SMILES | MIC
13 | C=CC1=C(C(=O)O)N2C(=O)[C@@H](NC(=O)/C(=N\OCC(=O)O)c3csc(N)n3)[C@H]2SC1 [CEFIXIME] | 34.6 µg/mL (≈ 76.4 µM)
14 | Cc1ccc(-c2nnc(-c3ccc4nc(-c5c[nH]c6ccc(Br)cc56)c(Nc5ccc(F)cc5)n4c3)o2)cc1 | 3.13 µg/mL (≈ 5.4 µM)
15 | COc1ccc2[nH]cc(-c3nc4sc5cc(F)ccc5n4c3Nc3ccc(F)cc3)c2c1 | 17.4 µg/mL (≈ 38.9 µM)
16 | CC1(C)S[C@@H]2[C@H](NC(=O)[C@H](N)c3ccc(O)cc3)C(=O)N2[C@H]1C(=O)O [AMOXICILLIN] | 12.9 µg/mL (≈ 35.4 µM)
17 | Fc1ccc(Nc2c(-c3cnc4ccc(Br)cc4c3)nc3ccc(-c4ncc(-c5ccc(F)cc5)[nH]4)cn23)cc1 | 0.63 µg/mL (≈ 1.06 µM)
18 | Fc1ccc(Nc2c(-c3cnc4ccc(F)cc4c3)nc3sc4cc(F)ccc4n23)cc1 | 0.26 µg/mL (≈ 0.582 µM)

test system: Aspergillus flavus; test: Antimicrobial activity against Aspergillus flavus after 48 hrs by broth microdilution method; type: functional; conditions: not given
Summary of the method: (§2)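 Fungi were grown on Sabouraud dextrose agar. Inocula were prepared in Sabouraud liquid medium at 37 °C for 12 h, then diluted in RPMI-1640 with L-glutamine, MOPS-buffered at pH 7. Compounds were made as 1000 µg/mL stocks in 50% DMSO/H₂O and tested as two-fold dilutions from 500 µg/mL. Sealed plates were incubated at 37 °C for 48 h in a humid chamber. MIC was the lowest concentration without visible turbidity.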

Row | SMILES | MIC
19 | OC(Cn1cncn1)(Cn1cncn1)c1ccc(F)cc1F [FLUCONAZOLE] | 9.22 µg/mL (≈ 30.1 µM)
20 | Cc1ccc(-c2nnc(-c3ccc4nc(-c5c[nH]c6ccc(Br)cc56)c(Nc5ccc(F)cc5)n4c3)o2)cc1 | 6.55 µg/mL (≈ 11.3 µM)
21 | COc1ccc2[nH]cc(-c3nc4sc5cc(F)ccc5n4c3Nc3ccc(F)cc3)c2c1 | 15.5 µg/mL (≈ 34.8 µM)
22 | Fc1ccc(Nc2c(-c3cnc4ccc(Br)cc4c3)nc3ccc(-c4ncc(-c5ccc(F)cc5)[nH]4)cn23)cc1 | 0.72 µg/mL (≈ 1.21 µM)
23 | Fc1ccc(Nc2c(-c3cnc4ccc(F)cc4c3)nc3sc4cc(F)ccc4n23)cc1 | 1.23 µg/mL (≈ 2.76 µM)

test system: Candida albicans; test: Antimicrobial activity against Candida albicans after 48 hrs by broth microdilution method; type: functional; conditions: not given; summary of the method: as §2

Row | SMILES | MIC
24 | OC(Cn1cncn1)(Cn1cncn1)c1ccc(F)cc1F [FLUCONAZOLE] | 2.11 µg/mL (≈ 6.89 µM)
25 | Cc1ccc(-c2nnc(-c3ccc4nc(-c5c[nH]c6ccc(Br)cc56)c(Nc5ccc(F)cc5)n4c3)o2)cc1 | 11.6 µg/mL (≈ 20.1 µM)
26 | COc1ccc2[nH]cc(-c3nc4sc5cc(F)ccc5n4c3Nc3ccc(F)cc3)c2c1 | 17.5 µg/mL (≈ 39.2 µM)
27 | Fc1ccc(Nc2c(-c3cnc4ccc(Br)cc4c3)nc3ccc(-c4ncc(-c5ccc(F)cc5)[nH]4)cn23)cc1 | 1.05 µg/mL (≈ 1.77 µM)
28 | Fc1ccc(Nc2c(-c3cnc4ccc(F)cc4c3)nc3sc4cc(F)ccc4n23)cc1 | 1.12 µg/mL (≈ 2.51 µM)

test system: Pseudomonas aeruginosa; test: Antimicrobial activity against Pseudomonas aeruginosa after 24 hrs by broth microdilution method; type: functional; conditions: not given; summary of the method: as §1

Row | SMILES | MIC
29 | C=CC1=C(C(=O)O)N2C(=O)[C@@H](NC(=O)/C(=N\OCC(=O)O)c3csc(N)n3)[C@H]2SC1 [CEFIXIME] | 16.4 µg/mL (≈ 36.2 µM)
30 | Cc1ccc(-c2nnc(-c3ccc4nc(-c5c[nH]c6ccc(Br)cc56)c(Nc5ccc(F)cc5)n4c3)o2)cc1 | 5.64 µg/mL (≈ 9.73 µM)
31 | COc1ccc2[nH]cc(-c3nc4sc5cc(F)ccc5n4c3Nc3ccc(F)cc3)c2c1 | 18.5 µg/mL (≈ 41.5 µM)
32 | CC1(C)S[C@@H]2[C@H](NC(=O)[C@H](N)c3ccc(O)cc3)C(=O)N2[C@H]1C(=O)O [AMOXICILLIN] | 14.7 µg/mL (≈ 40.1 µM)
33 | Fc1ccc(Nc2c(-c3cnc4ccc(Br)cc4c3)nc3ccc(-c4ncc(-c5ccc(F)cc5)[nH]4)cn23)cc1 | 1.34 µg/mL (≈ 2.26 µM)
34 | Fc1ccc(Nc2c(-c3cnc4ccc(F)cc4c3)nc3sc4cc(F)ccc4n23)cc1 | 0.15 µg/mL (≈ 0.336 µM)

test system: Candida parapsilosis; test: Antimicrobial activity against Candida parapsilosis after 48 hrs by broth microdilution method; type: functional; conditions: Lodderomyces parapsilosis; summary of the method: as §2

Row | SMILES | MIC
35 | OC(Cn1cncn1)(Cn1cncn1)c1ccc(F)cc1F [FLUCONAZOLE] | 4.35 µg/mL (≈ 14.2 µM)
36 | Cc1ccc(-c2nnc(-c3ccc4nc(-c5c[nH]c6ccc(Br)cc56)c(Nc5ccc(F)cc5)n4c3)o2)cc1 | 10.4 µg/mL (≈ 18 µM)
37 | COc1ccc2[nH]cc(-c3nc4sc5cc(F)ccc5n4c3Nc3ccc(F)cc3)c2c1 | 16.6 µg/mL (≈ 37.2 µM)
38 | Fc1ccc(Nc2c(-c3cnc4ccc(Br)cc4c3)nc3ccc(-c4ncc(-c5ccc(F)cc5)[nH]4)cn23)cc1 | 1.15 µg/mL (≈ 1.94 µM)
39 | Fc1ccc(Nc2c(-c3cnc4ccc(F)cc4c3)nc3sc4cc(F)ccc4n23)cc1 | 1.14 µg/mL (≈ 2.55 µM)

test system: Klebsiella aerogenes; test: Antimicrobial activity against Enterobacter aerogenes after 24 hrs by broth microdilution method; type: functional; conditions: not given; summary of the method: as §1

Row | SMILES | MIC
40 | C=CC1=C(C(=O)O)N2C(=O)[C@@H](NC(=O)/C(=N\OCC(=O)O)c3csc(N)n3)[C@H]2SC1 [CEFIXIME] | 27.1 µg/mL (≈ 59.8 µM)
41 | Cc1ccc(-c2nnc(-c3ccc4nc(-c5c[nH]c6ccc(Br)cc56)c(Nc5ccc(F)cc5)n4c3)o2)cc1 | 4.42 µg/mL (≈ 7.63 µM)
42 | COc1ccc2[nH]cc(-c3nc4sc5cc(F)ccc5n4c3Nc3ccc(F)cc3)c2c1 | 17.8 µg/mL (≈ 40 µM)
43 | CC1(C)S[C@@H]2[C@H](NC(=O)[C@H](N)c3ccc(O)cc3)C(=O)N2[C@H]1C(=O)O [AMOXICILLIN] | 3.45 µg/mL (≈ 9.44 µM)
44 | Fc1ccc(Nc2c(-c3cnc4ccc(Br)cc4c3)nc3ccc(-c4ncc(-c5ccc(F)cc5)[nH]4)cn23)cc1 | 0.81 µg/mL (≈ 1.36 µM)
45 | Fc1ccc(Nc2c(-c3cnc4ccc(F)cc4c3)nc3sc4cc(F)ccc4n23)cc1 | 0.34 µg/mL (≈ 0.762 µM)

test system: Nannizzia gypsea; test: Antimicrobial activity against Microsporum gypseum after 48 hrs by broth microdilution method; type: functional; conditions: not given; summary of the method: as §2

Row | SMILES | MIC
46 | OC(Cn1cncn1)(Cn1cncn1)c1ccc(F)cc1F [FLUCONAZOLE] | 6.57 µg/mL (≈ 21.5 µM)
47 | Cc1ccc(-c2nnc(-c3ccc4nc(-c5c[nH]c6ccc(Br)cc56)c(Nc5ccc(F)cc5)n4c3)o2)cc1 | 13.4 µg/mL (≈ 23.1 µM)
48 | COc1ccc2[nH]cc(-c3nc4sc5cc(F)ccc5n4c3Nc3ccc(F)cc3)c2c1 | 19.6 µg/mL (≈ 44 µM)
49 | Fc1ccc(Nc2c(-c3cnc4ccc(Br)cc4c3)nc3ccc(-c4ncc(-c5ccc(F)cc5)[nH]4)cn23)cc1 | 0.84 µg/mL (≈ 1.42 µM)
50 | Fc1ccc(Nc2c(-c3cnc4ccc(F)cc4c3)nc3sc4cc(F)ccc4n23)cc1 | 1.2 µg/mL (≈ 2.69 µM)

test system: Enterococcus faecalis; test: Antimicrobial activity against Enterococcus faecalis after 24 hrs by broth microdilution method; type: functional; conditions: not given; summary of the method: as §1

Row | SMILES | MIC
51 | C=CC1=C(C(=O)O)N2C(=O)[C@@H](NC(=O)/C(=N\OCC(=O)O)c3csc(N)n3)[C@H]2SC1 [CEFIXIME] | 28.6 µg/mL (≈ 63 µM)
52 | Cc1ccc(-c2nnc(-c3ccc4nc(-c5c[nH]c6ccc(Br)cc56)c(Nc5ccc(F)cc5)n4c3)o2)cc1 | 7.56 µg/mL (≈ 13 µM)
53 | COc1ccc2[nH]cc(-c3nc4sc5cc(F)ccc5n4c3Nc3ccc(F)cc3)c2c1 | 19.5 µg/mL (≈ 43.8 µM)
54 | CC1(C)S[C@@H]2[C@H](NC(=O)[C@H](N)c3ccc(O)cc3)C(=O)N2[C@H]1C(=O)O [AMOXICILLIN] | 1.62 µg/mL (≈ 4.43 µM)
55 | Fc1ccc(Nc2c(-c3cnc4ccc(Br)cc4c3)nc3ccc(-c4ncc(-c5ccc(F)cc5)[nH]4)cn23)cc1 | 1.21 µg/mL (≈ 2.04 µM)
56 | Fc1ccc(Nc2c(-c3cnc4ccc(F)cc4c3)nc3sc4cc(F)ccc4n23)cc1 | 0.21 µg/mL (≈ 0.47 µM)
